Measured values from different studies.
Target: Serine/threonine-protein kinase PLK1 (PLK1, Homo sapiens, UniProt P53350)

| SMILES | observed | action | technique | cell line | tested at | measurement | result |
| --- | --- | --- | --- | --- | --- | --- | --- |
| Nc1nc(Nc2ccccc2)sc1C(=O)c1c(F)cccc1F | enzyme activity | inhibitor | – | – | 10 µM | remaining activity | 86% |
| Cc1cnc(NC2CCOCC2)nc1-n1cnc(C(=O)NC(CN)c2cc(F)cc(Cl)c2)c1 (centres unmarked) | enzyme activity | inhibitor | radiometric | – | 1 µM | remaining activity | 103% |
| CSc1nc(C)c(-c2ccnc(Nc3ccc(N4CCOCC4)cc3)c2)[nH]1 | enzyme activity | inhibitor | – | – | 10 µM | inhibition | 6.3% |
| O=C1NC(=O)c2cc(Nc3ccc(F)cc3)c(Nc3ccc(F)cc3)cc21 | cell-free assay | – | – | – | 0.5 µM | remaining signal | 99.9% |
| CN(C)C1CCN(CC#Cc2nn(C3CCCC3)c3nc(NCc4ccccc4)ncc23)C1 (centres unmarked) | enzyme activity | inhibitor | FRET | – | 0.1 µM | inhibition | -1% |
| O=C(Nc1cnn(-c2csc(C(=O)NC3COC3)c2)c1)Nc1ccccc1Cl | enzyme activity | inhibitor | – | – | 5 µM | remaining activity | 97% |
| Cc1cc(-n2nc(Cc3cc(F)cc(C(F)(F)F)c3)nc2C)ccc1C(N)=O | cell-free assay | – | competition with immobilised ligand | – | 1 µM | remaining binding | 100% |
| Cc1sc(C(=O)NC2COC2)cc1-n1cc(NC(=O)Nc2c(F)cccc2Cl)cn1 | enzyme activity | inhibitor | – | – | 10 µM | remaining activity | 102% |
| O=C(NC[C@@H]1[C@H]2CN(C(=O)OCc3cc(C(F)(F)F)cc(C(F)(F)F)c3)C[C@@H]12)c1ccc2[nH]nnc2c1 | cell-free assay | – | competition with immobilised ligand | – | 1 µM | remaining binding | 100% |
| COc1cc(Cl)c(C(=O)N[C@@H](CN[C@H]2CC[C@@H](N)CC2)Cc2ccc(C#N)cc2)cc1-c1ccc(CN[C@H](C)c2ccc(C)cc2)o1 | enzyme activity | inhibitor | – | – | 1 µM | remaining activity | 94% |
| COc1cc2ncnc(Nc3ccc(Oc4ccccc4)c(C)c3C)c2cc1OC | enzyme activity | inhibitor | – | – | 1 µM | inhibition | -1% |
| CS(=O)(=O)CCNCc1ccc(-c2ccc3ncnc(Nc4ccc(OCc5cccc(F)c5)c(Cl)c4)c3c2)o1 | cell-free assay | – | – | – | 0.5 µM | remaining signal | 99% |
| Cn1nc(C(=O)NCc2ccc(C(=O)O)cc2)cc1-c1ccc2[nH]ccc2c1 | cell-free assay | – | competition with immobilised ligand | – | 0.1 µM | remaining binding | 95% |
| COc1cc(Nc2cnc(C#N)c(O[C@H](C)CN(C)C)n2)ncc1-c1cnn(C)c1 | enzyme activity | inhibitor | radiometric | – | 10 µM | remaining activity | 104% |
| CNC(=O)Nc1ccc2c(c1)CC[C@@]21OC(=O)N(CC(=O)N(Cc2ccc(F)cc2)[C@@H](C)C(F)(F)F)C1=O | cell-free assay | – | competition with immobilised ligand | – | 1 µM | remaining binding | 63% |
| Cc1ccc(C(=O)Nc2ccc(CN3CCN(C)CC3)c(C(F)(F)F)c2)cc1C#Cc1cnc2cccnn12 | enzyme activity | inhibitor | – | – | 23.5 nM | remaining activity | 96% |

| SMILES | observed | action | technique | cell line | tested at | measurement | result |
| --- | --- | --- | --- | --- | --- | --- | --- |
| FC(F)(F)Oc1cccc(-c2cnc3ccc(-c4ccncc4)nn23)c1 | enzyme activity | inhibitor | radiometric | – | 1 µM | activity vs control | 93% |
| CC/C(=N\NC(=O)NCc1cccc(O)c1)c1ccc(O)c(C)c1O | enzyme activity | inhibitor | – | – | 0.1 µM | inhibition | -2.6% |
| C=CC(=O)Nc1cc(Nc2nccc(Nc3cc(Cl)c(F)cc3C(C)(C)O)n2)c(OC)cc1N1CC[C@@H](N(C)C)C1 | enzyme activity | inhibitor | – | – | 1 µM | inhibition | 11% |
| Cc1[nH]c(/C=C2\C(=O)Nc3ccc(F)cc32)c(C)c1C(=O)N[C@H]1CCN(C(=O)N(C)C)C1 | enzyme activity | inhibitor | – | – | 0.1 µM | remaining activity | 126% |
| Oc1cccc(-c2nc(N3CCOCC3)c3oc4ncccc4c3n2)c1 | enzyme activity | inhibitor | – | – | 10 µM | remaining activity | 93% |
| N#CCCc1ccc2c(c1)-c1[nH]c3ccc([N+](=O)[O-])cc3c1CC(=O)N2 | cell-free assay | – | – | – | 0.5 µM | remaining signal | 101% |
| CCOc1cc(-c2nncn2C)ccc1Nc1ncc2cc(C)nc(NCC(C)(C)C)c2n1 | enzyme activity | inhibitor | FRET | – | 1 µM | inhibition | 17% |
| Nc1ncnc2occ(-c3ccc(NC(=O)Nc4cc(C(F)(F)F)ccc4F)cc3)c12 | cell-free assay | inhibitor | – | – | 20 µM | remaining signal | 100% |
| Cn1cc(Cl)c2c(Oc3c(F)cc(Nc4cc(Cl)nc(N)n4)cc3F)ccnc21 | cell-free assay | – | competition with immobilised ligand | – | 0.1 µM | remaining binding | 83% |
| O=C1Nc2ccc(Cl)cc2C1=Cc1cc(Cl)c(O)c(Cl)c1 | cell-free assay | – | – | – | 0.5 µM | remaining signal | 99.8% |
| Cc1c(NC(=O)c2cc(C(N)=O)nc3cc(F)ccc23)c(C(F)(F)F)nn1Cc1ccc(C(C)(C)C)cc1 | cell-free assay | – | competition with immobilised ligand | – | 1 µM | remaining binding | 99% |
| O=C(CSc1nc2nccnc2c(=O)n1CCc1ccccc1)Nc1nccs1 | enzyme activity | inhibitor | – | – | 10 µM | inhibition | 8% |
| O=C(O)[C@@H]1[C@@H](Cn2nnc3ccccc3c2=O)CC[C@H]1C(=O)c1ccc(OCCC2CCOCC2)cc1 | cell-free assay | – | competition with immobilised ligand | – | 1 µM | remaining binding | 80% |
| CCN1CCN(Cc2ccc(NC(=O)c3ccc(C)c(Oc4ccnc5[nH]ccc45)c3)cc2C(F)(F)F)CC1 | target engagement in cells | inhibitor | chemoproteomics | Huh-7 | 10 µM | inhibition | -35% |
| CNCc1ccccc1-c1csc([C@H](C)Nc2nc(C)nc3cc(OC)c(OC)cc23)c1 | cell-free assay | – | competition with immobilised ligand | – | 1 µM | remaining binding | 85% |
| CCCOc1ccc(OC)c(F)c1C(=O)c1ccc(C(=O)N[C@@H]2CNC[C@H]2NC(=O)c2ccc3[nH]ncc3c2)cc1 | enzyme activity | inhibitor | – | – | 10 µM | remaining activity | 105% |
